Results reported in ChEMBL document CHEMBL1129050, “Correlation of anti-HIV potency with lipophilicity in a series of cosalane analogs having normal alkenyl and phosphodiester chains as cholestane replacements” (J Med Chem, 1996).

Legend:
CEM-SS [1] = test: Effective concentration against HIV-1RF induced cytopathicity in CEM-SS cells; type: functional, cell-based; details: Homo sapiens
Summary of the method: (§1)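 CEM-SS cells (5000/well) infected with thawed HIV-1 RF stock at MOI 0.01 in the presence of serially diluted compound (as ammonium salts); 37 °C, 5% CO₂, 6 days. Supernatant assayed for RT activity, p24 and/or infectious virus; cell protection from cytopathic effect read by XTT. EC₅₀ averaged from at least two determinations; compounds tested up to […].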

CEM-SS [2] = test: Cytotoxic concentration against mock-infected CEM-SS cells; type: functional, cell-based; details: Homo sapiens
Summary of the method: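 Uninfected (mock-infected) CEM-SS cells, exponentially growing, seeded at 5000 cells/well with serially diluted compound (tested as ammonium salts) in complete medium; 37 °C, 5% CO₂, 6 days. Growth/viability by XTT assay; IC₅₀ = 50% cytotoxic concentration, averaged from at least two determinations.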

CEM-SS [3] = test: Effective concentration against HIV-1RF induced cytopathicity in CEM-SS cells; No antiviral uM; type: functional, cell-based, Homo sapiens; summary of the method: as §1
CEM-SS [4] = test: Effective concentration against HIV-1RF induced cytopathicity in CEM-SS cells; No antiviral activity was observed at concentrations uM; type: functional, cell-based, Homo sapiens; summary of the method: as §1

Compound	EC50 (CEM-SS [1])	EC50 (CEM-SS [3])	EC50 (CEM-SS [4])	IC50 (CEM-SS [2])
CCCCC/C=C\C/C=C\CCCCCCCCOP(=O)(O)OCCC=C(c1cc(Cl)c(O)c(C(=O)O)c1)c1cc(Cl)c(O)c(C(=O)O)c1	51.8 µM			86 µM
O=C(O)c1cc(C(=CCC23CC4CC(CC(C4)C2)C3)c2cc(Cl)c(O)c(C(=O)O)c2)cc(Cl)c1O		Not Active		105 µM
CC(C)CCCC(C)[C@H]1CC[C@H]2[C@@H]3CCC4C[C@@H](CCC=C(c5cc(Cl)c(O)c(C(=O)O)c5)c5cc(Cl)c(O)c(C(=O)O)c5)CC[C@]4(C)[C@H]3CC[C@]12C (some centres undefined)	3 µM			> 300 µM
CCCCCC=C(c1cc(Cl)c(O)c(C(=O)O)c1)c1cc(Cl)c(O)c(C(=O)O)c1			Not Active	> 95 µM
O=C(O)c1cc(Cc2cc(Cl)c(O)c(C(=O)O)c2)cc(Cl)c1O	329 µM			> 364 µM
CCCCCCCC/C=C\CCCCCCCCOP(=O)(O)OCCC=C(c1cc(Cl)c(O)c(C(=O)O)c1)c1cc(Cl)c(O)c(C(=O)O)c1	49 µM			61.3 µM

Further lines, with some results ahead:

EC50 (CEM-SS [1])	EC50 (CEM-SS [3])	EC50 (CEM-SS [4])	Compound	IC50 (CEM-SS [2])
13.1 µM			CCCCCCCCCCCCCCCCCCCCCCCCCCCCCC=C(c1cc(Cl)c(O)c(C(=O)O)c1)c1cc(Cl)c(O)c(C(=O)O)c1	> 220 µM
19.8 µM			CCCCCCCCCCCCCCCC=C(c1cc(Cl)c(O)c(C(=O)O)c1)c1cc(Cl)c(O)c(C(=O)O)c1	> 35 µM
	Not Active		CCCCCCCCCCCCCCOP(=O)(O)OCCC=C(c1cc(Cl)c(O)c(C(=O)O)c1)c1cc(Cl)c(O)c(C(=O)O)c1	101 µM
43.2 µM			CCCCCCCCCC=C(c1cc(Cl)c(O)c(C(=O)O)c1)c1cc(Cl)c(O)c(C(=O)O)c1	> 49 µM
	Not Active		CCCCCCCCCCCCCCCCCCOP(=O)(O)OCCC=C(c1cc(Cl)c(O)c(C(=O)O)c1)c1cc(Cl)c(O)c(C(=O)O)c1	74 µM
	Not Active		CCCCCCCCCCCCCCCCOP(=O)(O)OCCC=C(c1cc(Cl)c(O)c(C(=O)O)c1)c1cc(Cl)c(O)c(C(=O)O)c1	84 µM
